Tests used:
[1] = biological target: Orexin receptor type 1 (Homo sapiens) (UniProt O43613); experiment: Binding affinity to human orexin 1 receptor expressed in CHO cells after 3 hrs by radioligand binding assay
[2] = biological target: T1, Orexin receptor type 2 (Homo sapiens, UniProt O43614); experiment: Antagonist activity at human orexin 2 receptor expressed in CHO cells assessed as inhibition of orexin-A-induced intracellular calcium level after 60 mins by FLIPR assay; assay type: functional, cell-based
T1 sequence (O43614 whole entry): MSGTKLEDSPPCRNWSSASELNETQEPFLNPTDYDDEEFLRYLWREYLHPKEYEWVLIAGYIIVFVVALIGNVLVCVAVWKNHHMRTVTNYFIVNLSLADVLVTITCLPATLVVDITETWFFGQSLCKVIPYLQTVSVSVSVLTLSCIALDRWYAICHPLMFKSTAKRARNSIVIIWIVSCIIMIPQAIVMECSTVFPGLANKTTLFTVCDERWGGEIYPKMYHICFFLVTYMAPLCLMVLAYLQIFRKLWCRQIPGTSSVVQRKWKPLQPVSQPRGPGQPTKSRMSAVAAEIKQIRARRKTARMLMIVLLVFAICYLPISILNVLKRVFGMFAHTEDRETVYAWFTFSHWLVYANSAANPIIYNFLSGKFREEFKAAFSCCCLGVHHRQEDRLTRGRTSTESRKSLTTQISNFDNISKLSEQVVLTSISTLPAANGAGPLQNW

[3] = biological target: Orexin receptor type 2 (Homo sapiens) (UniProt O43614); experiment: Antagonist activity at human orexin 2 receptor expressed in CHO cells assessed as inhibition of orexin-A-induced intracellular calcium level after 60 mins by FLIPR assay; conditions: 1 h
[4] = biological target: Orexin receptor type 2 (Homo sapiens) (UniProt O43614); experiment: Binding affinity to human orexin 2 receptor expressed in CHO cells after 3 hrs by radioligand binding assay
[5] = Clearance in dog at 0.125 mg/kg, iv; assay type: ADME, organism-based, Canis lupus familiaris; conditions: in vivo
How it was run: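 Intravenous PK in rat (2 mg/kg) and dog (0.125 or 0.5 mg/kg), vehicle 100% DMSO, n = 2. Clearance, Vdss and half-life were determined.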

Row | SMILES | Ki [1] [µM] | IC50 [2] [µM] | IC50 [3] [µM] | Ki [4] [µM] | clearance [5] [mL/min/kg]
1 | C[C@@H]1CCN(c2ncc(C(F)(F)F)c(Cl)n2)CCN1C(=O)c1ccccc1-n1nccn1 | 0.0051 | 0.088 | 0.088 | – | –
2 | Cc1ncc(C(F)(F)F)c(N2CC[C@@H](C)N(C(=O)c3ccccc3-n3nccn3)CC2)n1 | 4.2 | 0.088 | 0.088 | 0.031 | –
3 | COc1nc(N2CC[C@@H](C)N(C(=O)c3ccccc3-n3nccn3)CC2)ncc1C(F)(F)F | 0.0063 | 0.021 | 0.021 | 0.0007 | 3
4 | Cc1ccc(-n2nccn2)c(C(=O)N2CCN(c3ncc(C(F)(F)F)c(Cl)n3)CC[C@H]2C)c1 | 0.0007 | 0.14 | 0.14 | 0.0006 | 15
5 | Cc1ncc(C)c(N2CC[C@@H](C)N(C(=O)c3ccccc3-n3nccn3)CC2)n1 | 3.6 | 0.082 | – | – | –
6 | Cc1ccc(-n2nccn2)c(C(=O)N2CCN(c3ncc(Cl)c(C)n3)CC[C@H]2C)c1 | 0.0061 | 0.02 | 0.02 | – | 9
7 | COc1nc(N2CC[C@@H](C)N(C(=O)c3cc(C)ccc3-n3nccn3)CC2)ncc1C | 0.014 | 0.031 | 0.031 | 0.0006 | –
8 | C[C@@H]1CCN(c2nc(Cl)ncc2C(F)(F)F)CCN1C(=O)c1ccccc1-n1nccn1 | 1.1 | 0.072 | 0.072 | – | –
9 | Cc1cnc(Cl)nc1N1CC[C@@H](C)N(C(=O)c2ccccc2-n2nccn2)CC1 | 0.76 | 0.042 | – | 0.0026 | –

From ChEMBL document CHEMBL3621132, “Discovery of diazepane amide DORAs and 2-SORAs enabled by exploration of isosteric quinazoline replacements” (Bioorg Med Chem Lett, 2015)
